Screening data as filed in PubChem BioAssay.
DDE Tn6 FP inh = inhibitors of Tn6 peptide binding to fibrin DD(E), primary screen, biochemical, fluorescence polarization, human fibrin, Tn6 probe. Fibrinogen beta chain (Homo sapiens), P02675. inhibition, % at 8.3 µM. 370,000 tested, 0.21% active. Fibrin DD(E) TRITC-Tn6 fluorescence polarization displacement. AID 720509, 2013;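 active = inhibition above a per-campaign cutoff: mean of compounds within control limits plus 3 SD, cut at about 15% in these data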;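 note: 0% = median of all compound wells on the plate and 100% = blocking peptide control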
Target sequence (P02675 whole entry, looked up): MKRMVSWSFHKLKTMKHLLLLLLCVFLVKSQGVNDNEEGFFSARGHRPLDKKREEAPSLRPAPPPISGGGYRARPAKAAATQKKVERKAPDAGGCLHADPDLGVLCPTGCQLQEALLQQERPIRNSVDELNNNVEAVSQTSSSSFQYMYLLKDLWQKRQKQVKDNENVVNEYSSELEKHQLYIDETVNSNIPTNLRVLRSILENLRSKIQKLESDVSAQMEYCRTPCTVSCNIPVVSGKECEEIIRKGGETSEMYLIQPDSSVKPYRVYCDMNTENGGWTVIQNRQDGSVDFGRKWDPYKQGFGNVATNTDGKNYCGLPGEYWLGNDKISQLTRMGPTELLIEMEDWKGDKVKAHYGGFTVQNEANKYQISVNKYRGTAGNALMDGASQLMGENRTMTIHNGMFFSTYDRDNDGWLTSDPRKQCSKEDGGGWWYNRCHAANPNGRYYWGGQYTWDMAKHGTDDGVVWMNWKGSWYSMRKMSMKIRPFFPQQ
SKN-1 inh = suppressors of acrylamide-induced Pgst-4::GFP reporter in worms, primary screen, SKN-1 inhibitor project, whole organism, uHTS, GFP/RFP fluorescence ratio, strain VP596. C. elegans VP596 Pgst-4::GFP/RFP ratio, 24 h. inhibition, % at 21.8 µM. 360,000 tested, 0.49% active;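 active = interference check ratio from 0.5 to 1.5 plus GFP to RFP signal ratio inhibition reaching or exceeding a fixed threshold, cut at about 30% in these data, passing the limit was not always enough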
MT1-MMP act inh = blockers of MT1-MMP proenzyme processing, primary screen, HT1080 RFP-PRO-GFP cells, GFP/RFP fluorescence; 360,000 tested, 0.061% active; GFP/RFP ratio change, % at 20 µM; GFP/RFP ratio fluorescence, overnight; percent of plate control window, DMSO zero;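 active = GFP/RFP ratio change of at least 30% with cell ATP level not reduced by more than half and red fluorescence within 50% of control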
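system = RFP-PRO-GFP reporter HT1080 cells | dosing = 20 µM single dose, 1% DMSO | timing = overnight cell settling, then overnight compound exposure, 37 °C, 5% CO2 | read-out basis = GFP/RFP fluorescence ratio | controls = DMSO and RFP-L50D-GFP cell wells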
Tn7 DDE FP = inhibitors of Tn7 peptide binding to fibrin DD(E), primary screen, biochemical, fluorescence polarization, human fibrin, Tn7 probe; FP displacement of FITC-Tn7 peptide from fibrin DD(E); 0% = median of compound wells per plate; inhibition, % at 8.3 µM; 370,000 tested, 0.13% active; AID 720508, 2013;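 active = inhibition above the mean of compounds falling within the control limits plus 3 SD of them, cut at about 14% in these data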;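 note: 0% = plate median of compound wells and 100% = 10 µM Aha-Tn7 peptide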
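Assay system: Human clot-derived fibrin DD(E) complex | Buffer or medium: Tris/NaCl/CaCl2 buffer, pH 7.8 | Repeats: One replicate per compound | Benchmarks: Aha-Tn7 high control | Measure: % inhibition scaled between sample-field median and high-control FP | Schedule: 10 min plus 3 h, room temperature | Signal: Fluorescence polarization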
The depositor's hits bear a star; / = not tested or not shown; + = active, no number. Most compounds without a hit are left out; they make up all but 0.84% or so of the library.

SMILES	DDE Tn6 FP inh	SKN-1 inh	MT1-MMP act inh	Tn7 DDE FP
CC(CCN1CCC(C(O)(c2ccccc2)c2ccccc2)CC1)Oc1cccc(C(F)(F)F)c1 (stereo not given)	8.7	/	/	11.6
Nc1nnc(SCC(=O)N2CCN(c3ccccc3)CC2)n1-c1ccccc1	-0.4	2.2	-0.5	-9.2
O=C1CC(NNC(=O)c2ccccc2)C(=O)N1 (stereo not given)	1.7	1.8	1.4	4.4
CC(=O)N1CCN(c2ccc(NCc3ccccc3)cc2)CC1	7.6	38.4*	8.7	-5.0
O=C(NC(=S)Nc1ccc2cn[nH]c2c1)c1ccccc1	4.5	13.1	1.4	1.9
c1ccc(-c2nc3ccccc3o2)nc1	-5.2	1.5	0.0	8.0
O=C1CSC(=S)N1Nc1ccccc1	3.2	35.6*	3.3	-5.0
O=C(NCCO)c1cccc(-c2ccc3nncn3c2)c1	9.2	48.5*	1.2	-0.3
CC(C)N(C(=O)N1CCN(c2ccnc3cc(Cl)ccc23)CC1)C(C)C	-0.4	5.0	-5.1	3.4
OC(c1ccccc1)(c1ccccc1)C1CCN(CCCNc2cccc(OC(F)(F)F)c2)CC1	12.6	/	/	1.2
COc1cccc(Nc2nc(NCC3CCCO3)c3ccccc3n2)c1 (stereo not given)	9.2	37.1*	-2.1	4.4
CC(=O)c1ccc(-n2nncc2-c2ccc([N+](=O)[O-])cc2)cc1	0.2	58.6*	-2.1	-3.0
COc1cc(-c2nc(-c3ccc(Br)o3)no2)cc(OC)c1OC	-1.7	5.3	6.9	-3.9
COC(=O)[C@]12C[C@H](CC(=O)NCCCCc3ccccc3)C(=O)N(CCC3=CCCCC3)C1=C[C@H](C1CCCC1)O[C@@H]2C	1.3	/	/	1.6
COc1cc(N)c(Cl)cc1C(=O)OCC(=O)c1cccs1	0.8	-0.1	-1.2	3.8
COc1ccc(Cc2nc(-c3ccc(Cl)cc3)no2)cc1	2.1	35.4*	6.2	-9.1
Oc1ccc2c(c1)OCC1(O)Cc3cc(O)c(O)cc3C21 (stereo not given)	+	64.6	2.9	28.3*
N#C/C(=C\c1ccc(Cl)cc1Cl)c1n[nH]c(Cn2cncn2)n1	1.9	44.1*	-5.7	7.4
O=C1C2C3C=CC(C3)C2C(=O)N1Cc1cccnc1 (stereo not given)	5.2	-8.8	-2.1	1.5
CCC(c1nnnn1Cc1ccc2c(c1)OCO2)N1CCN(c2ccc(F)cc2)CC1 (stereo not given)	3.9	35.8*	4.2	-5.1
CCN(CC(=O)Nc1ccccc1C(F)(F)F)C(=O)c1ccc(NC(=O)c2cccs2)cc1	9.3	47.5*	1.0	-4.7
Oc1cc2c(cc1O)[C@H]1c3ccc(O)c(O)c3OC[C@@]1(O)C2	12.2	37.3*	20.9	-2.8
Cc1ccc(-c2noc(-c3cccs3)n2)cc1	5.2	67.5*	-2.0	0.7
Cc1cc(C(=O)NNc2cc(Cl)ccc2Cl)no1	1.1	6.6	-0.6	2.1
C/C(=C\C(=O)c1ccc(C)cc1)NCc1ccc(F)cc1	-1.0	12.5	-5.6	-4.3
SMILES	DDE Tn6 FP inh	SKN-1 inh	MT1-MMP act inh	Tn7 DDE FP
CCCCn1c(N)c(N(CCOC)C(=O)C2CCN(S(=O)(=O)c3ccc(C)cc3)CC2)c(=O)[nH]c1=O	-1.7	-10.1	-0.7	2.2
COC(=O)c1ccsc1NC(=O)CN1CCN(Cc2ccc3c(c2)OCO3)CC1	-7.9	14.6	-2.0	-4.5
O=c1[nH]c2c(s1)C=Nc1ccccc1N2	7.1	-24.0	-150.4	30.2*
O=C(Nc1cccnc1)c1cc(-c2ccc(Cl)c(Cl)c2)on1	0.9	3.4	5.3	0.7
Cc1cc2nc(-c3ccc(SCC(=O)Nc4ccc(S(=O)(=O)NC5CC5)cc4)nc3)[nH]c2cc1C	28.6*	-2.3	4.8	-6.0
CC(C)(C)NC(=O)Cn1c(=O)n(CC(=O)NC(C)(C)C)c2ccccc21	-1.3	-3.6	7.8	-0.9
NC(=O)C1CCN(c2nc(-c3ccc4c(c3)OCCCO4)cs2)CC1	-2.4	/	/	-6.6
CCN1C(=O)/C(=C\N(C(C)=O)c2ccccc2)OC1=S	-7.2	14.1	-1.8	-3.8
COc1ccccc1NC(=O)CN1CCN(C2c3ccccc3-c3ccccc32)CC1	8.8	36.9*	-3.2	-5.4
CC1=[N+](C)c2c(ccc3cccnc23)C1(C)C	153.5*	84.1	6.6	-9.4
CC(C)Oc1cccc(C(=O)Nc2ccc(CN3CCOCC3)cc2)c1	-3.3	35.2*	0.7	6.7
COC(=O)Cc1nnn2c1[C@@H](C)[C@@H](c1ccccc1Br)OC[C@H](C)C2	3.0	/	/	5.1
CCOc1ccc(-c2nc(-c3cccnc3)no2)cc1	-2.1	53.3*	-0.2	0.3
COc1cccc(CN2CCN(Cc3ccco3)CC2)c1	3.5	16.3	-0.5	0.9
CCOc1cc2c(cc1OCC)C(C(=O)O)C(c1cc(OC)c(OC)c(OC)c1)N(C)C2=O (stereo not given)	-2.7	35.7*	-0.4	-1.4
O=C(Nc1ccc2c(c1)OCO2)c1cccc(F)c1	-2.3	40.1*	-0.9	-6.1
COc1cccc(-c2cc(C(=O)Nc3nc4ccccc4s3)c3ccccc3n2)c1	0.2	46.3*	-18.3	4.7
O=C1CC(c2ccco2)CC2=C1C=Nc1ccccc1N2 (stereo not given)	1.0	15.2	-1.1	2.3
CCN(CC)C(=O)c1sc(NC(=O)Cc2ccccc2)c(C#N)c1C	-7.9	-23.2	7.0	-1.1
CC(=O)Nc1ccc(-c2ccnc3c2CC(C(=O)Nc2cccnc2)O3)cc1 (stereo not given)	-1.8	11.6	-4.0	-4.4
CCC1CCCCN1CCN1C(=O)C2C(C(=O)Nc3ccc(OC)cc3)C3C=CC2(O3)C1C(=O)NC1CCCCC1 (stereo not given)	-4.2	36.7*	0.4	-7.4
Cc1ccc(-c2csc3nc4ccc(C(=O)NCCO)cc4c(=O)n23)cc1	0.2	8.1	0.4	0.2
O=C(NC1CS(=O)(=O)CC1NCc1ccccc1)c1ccccc1 (stereo not given)	-5.8	36.5*	-7.3	0.6
O=C1C2C(C(=O)N1Cc1cccnc1)C1C=CC2C12CC2 (stereo not given)	-2.8	40.5*	-2.3	1.6
Cc1ccc(-c2nn(-c3ccccc3)cc2CSC(=N)N)cc1	2.8	42.8*	-2.6	3.5
SMILES	DDE Tn6 FP inh	SKN-1 inh	MT1-MMP act inh	Tn7 DDE FP
CN1C(=O)N(c2ccccc2)C(Nc2nncs2)C1(C)C (stereo not given)	1.1	38.3*	1.4	6.2
O=C(c1ccc(C#Cc2ccccc2)o1)N1CCN(c2ccccn2)CC1	1.5	7.9	7.9	-4.0
COc1cccc(C2Nc3ccc4ccccc4c3C3=C2C(=O)CC(C)(C)C3)c1OCC(=O)O (stereo not given)	-9.3	35.2*	-3.2	3.9
C[C@H](CO)N1C[C@H](C)[C@@H](CN(C)S(=O)(=O)c2cccs2)Oc2ccc(NC(=O)Nc3ccccc3)cc2C1=O	-6.2	12.8	0.8	-0.4
O=S1(=O)c2ccc(Br)cc2OC[C@H](Cc2ccccc2)N1Cc1cn(Cc2ccc(Cl)cc2)nn1	3.1	/	/	-2.2
Nc1nnc(SCC(=O)N2CCN(c3cccc(Cl)c3)CC2)n1-c1ccccc1	2.2	38.4*	7.1	-6.1
